“And” between values parts separate entries of the source, which are not always exact repeats. Equal entries are not always repeated. Where two headings read alike, the source gives them in different places.
Columns and labels:
[1] = for AUC0–last GLS mean ratio / t1/2,z GLS mean ratio / Ae (cumulative amount excreted unchanged in urine) / CL/F / Feu (fraction of dose excreted unchanged into urine): single oral 375 mg; for Ae (cumulative amount excreted unchanged in urine) / CL/F / Feu (fraction of dose excreted unchanged into urine): geometric mean (CV%)
[2] = 750 mg once followed by 250 mg once daily for 4 days (750/250 mg); cited from earlier work
[3] = Safety assessment: treatment-emergent adverse events; format: in vivo, human; details: single oral 375 mg
Outline: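 Open-label, nonrandomized, parallel-group Phase 1 study in adults with mild, moderate or severe renal impairment (severe excluded if hemodialysis-dependent) and normal renal function. Normal-function controls were matched to moderate-impairment participants by sex, age (± 5 years) and BMI (± 10%). Each received a single oral 375 mg dose as three 125-mg tablets. TEAEs were recorded for nature, frequency and severity, and coded by MedDRA v25.0 System Organ Class/Preferred Term in all treated participants.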

plasma protein [4] = assay: Unbound fraction in plasma; format: in vivo; details: human, oral, 375 mg, protein binding rate (= [1 − unbound fraction] × 100), humans
plasma protein [5] = details: mice; cited from earlier work
[6] = test system: organic cation transporter (OCT) 2; details: in vitro; cited from earlier work
MATE-2K = details: in vitro; cited from earlier work
[7] = test system: multidrug and toxin extrusion (MATE) 1; details: in vitro; cited from earlier work
plasma protein [8] = details: hamsters; cited from earlier work
[9] = mild impairment/normal function
[10] = moderate impairment/normal function
[11] = severe impairment/normal function

SMILES: Cn1cnc(Cn2c(=O)[nH]/c(=N\c3cc4cn(C)nc4cc3Cl)n(Cc3cc(F)c(F)cc3F)c2=O)n1 [ensitrelvir]
- AUC0–last GLS mean ratio [1, 9]: 1.4303
- t1/2,z GLS mean ratio [1, 9]: 1.19 and 1.1855
- Ae (cumulative amount excreted unchanged in urine) ([1]; mild renal impairment): 45.7 (44.7) mg
- CL/F ([1]; mild renal impairment): 0.262 (20.8) L/h
- Feu (fraction of dose excreted unchanged into urine) ([1]; mild renal impairment): 12.2 (44.7) %
- AUC0–last GLS mean ratio [1, 10]: 1.4780
- t1/2,z GLS mean ratio [1, 10]: 1.24 and 1.2434
- Ae (cumulative amount excreted unchanged in urine) ([1]; moderate renal impairment): 58.6 (20.6) mg
- CL/F ([1]; moderate renal impairment): 0.253 (26.0) L/h
- Feu (fraction of dose excreted unchanged into urine) ([1]; moderate renal impairment): 15.6 (20.6) %
- Ae (cumulative amount excreted unchanged in urine) ([1]; normal renal function): 54.8 (29.5) mg
- CL/F ([1]; normal renal function): 0.376 (26.0) L/h
- Feu (fraction of dose excreted unchanged into urine) ([1]; normal renal function): 14.6 (29.5) %
- increased AUC level with renal impairment ([1]; renal impairment vs normal renal function): < 2 fold
- AUC0–last GLS mean ratio [1, 11]: 1.5475
- t1/2,z GLS mean ratio [1, 11]: 1.61 and 1.6072
- Ae (cumulative amount excreted unchanged in urine) ([1]; severe renal impairment): 49.2 (26.5) mg
- CL/F ([1]; severe renal impairment): 0.235 (26.1) L/h
- Feu (fraction of dose excreted unchanged into urine) ([1]; severe renal impairment): 13.1 (26.5) %
- tolerability [2]: demonstrated tolerability
- Any treatment-related TEAE ([3]; mild renal impairment (N = 8)): 1 (12.5) n (%)
- Any treatment-related TEAE ([3]; moderate renal impairment (N = 8)): 1 (12.5) n (%)
- severity category of all TEAEs and treatment-related TEAEs ([3]; all groups): mild or moderate
- fraction unbound (plasma protein [4]): 0.983 to 0.988
- protein binding rate (plasma protein [5]): 97.6%
- substrate for OCT2 [6]: not a substrate
- substrate for MATE-2K (MATE-2K): not a substrate
- substrate for MATE1 [7]: not a substrate
- protein binding rate (plasma protein [8]): 98.3%
